TRPC4 PAM = positive allosteric modulators of TRPC4, primary screen, cell-based, mouse TRPC4beta, HEK293 mu-opioid, Fluo-4 calcium. Short transient receptor potential channel 4 (Mus musculus), Q9QUQ5. DAMGO EC20, Fluo-4 Ca2+ flux; stronger effect = higher value. B-score at 10 µM. hit rate 0.42% among 310,000. AID 2227, 2009;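 active = B-score of calcium response area above 5 SD of library B-scores, with initial fluorescence ratio within 5 SD of library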;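 also: B-score of integrated fluorescence ratio over time as area under calcium response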
Target sequence (Q9QUQ5 whole entry, looked up): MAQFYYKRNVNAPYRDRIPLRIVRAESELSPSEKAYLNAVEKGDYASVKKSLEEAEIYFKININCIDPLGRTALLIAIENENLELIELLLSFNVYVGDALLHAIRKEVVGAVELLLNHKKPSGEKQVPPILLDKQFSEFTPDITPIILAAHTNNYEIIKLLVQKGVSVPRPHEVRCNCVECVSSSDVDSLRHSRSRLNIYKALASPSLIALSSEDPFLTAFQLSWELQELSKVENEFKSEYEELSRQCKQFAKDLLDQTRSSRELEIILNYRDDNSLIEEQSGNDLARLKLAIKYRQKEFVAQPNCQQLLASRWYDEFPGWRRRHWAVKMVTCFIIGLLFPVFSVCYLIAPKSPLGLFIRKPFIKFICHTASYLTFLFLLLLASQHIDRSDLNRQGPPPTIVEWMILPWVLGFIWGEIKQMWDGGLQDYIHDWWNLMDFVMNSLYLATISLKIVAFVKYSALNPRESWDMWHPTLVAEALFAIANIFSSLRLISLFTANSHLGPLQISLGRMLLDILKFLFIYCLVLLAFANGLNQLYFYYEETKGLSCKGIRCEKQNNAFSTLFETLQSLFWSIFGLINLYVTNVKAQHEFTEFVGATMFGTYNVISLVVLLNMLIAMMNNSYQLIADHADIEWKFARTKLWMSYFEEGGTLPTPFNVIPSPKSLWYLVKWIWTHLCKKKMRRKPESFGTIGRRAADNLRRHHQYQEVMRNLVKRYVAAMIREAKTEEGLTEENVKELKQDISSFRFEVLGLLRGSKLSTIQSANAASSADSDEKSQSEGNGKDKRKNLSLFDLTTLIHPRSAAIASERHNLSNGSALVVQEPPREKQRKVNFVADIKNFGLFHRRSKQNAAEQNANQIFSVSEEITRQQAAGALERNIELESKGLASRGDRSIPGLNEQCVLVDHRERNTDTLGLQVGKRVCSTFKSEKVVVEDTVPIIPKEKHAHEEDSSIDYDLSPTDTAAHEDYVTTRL
TRPC4 inh = inhibitors of mouse TRPC4 channel, primary screen, Fluo4 calcium, HEK293 TRPC4beta/mu-opioid cells. DAMGO-evoked Fluo4 calcium flux; stronger effect = lower value. hit rate 0.39% among 300,000. B-score at 10 µM;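 active = B-score over 3 SD under the library average, no early fluorescence shift, positive overall ratio signal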
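Assay system: Stable TRPC4beta/mu-opioid receptor HEK293 cells | Reagent: DAMGO in two steps, submaximal then maximal | Compound dosing: Single concentration per test compound | Signal: Fluo4 Ca2+ flux fluorescence | Evaluation: Per-well B score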
TRPC6 inh = mouse TRPC6 channel inhibitors, primary screen, cell-based, HEK293, membrane potential dye; AID 2553, 2010; hit rate 1.1% among 310,000; B-score at 10 µM; ACh-evoked depolarization; stronger effect = lower value;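 active = B-score under library mean minus 3 SD, initial fluorescence not abnormally high, positive integrated signal ratio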;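 also: B-score derived from integrated fluorescence ratio over the kinetic read; more negative B-score means stronger inhibition of depolarization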
TRPC4 act = activators of mouse TRPC4 channel, primary screen, Fluo4 calcium, HEK293 TRPC4beta/mu-opioid cells. Short transient receptor potential channel 4 (Mus musculus), Q9QUQ5. Fluo4 calcium fluorescence; stronger effect = higher value. B-score at 10 µM. hit rate 0.49% among 310,000. AID 2237, 2010;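 active = B-score above 5 SD of library B-scores, and initial fluorescence ratio not above library mean plus 5 SD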;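 also: positive B-score marks a calcium rise read as TRPC4 activation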
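Test system: HEK293 cells stably co-expressing mouse TRPC4beta and mu-opioid receptor | Schedule: Fluo4 dye loading 45 min at room temperature, 110 s recording | Measured by: Kinetic Fluo4 calcium fluorescence, 5 s baseline at 1 Hz | Evaluation: B score of integrated ratio | Controls: Buffer (low) and maximal DAMGO (high)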
TRPC6 activator = mouse TRPC6 channel activators, primary screen, cell-based, HEK293, membrane potential dye. B-score at 10 µM. hit rate 0.13% among 310,000. Short transient receptor potential channel 6 (Mus musculus), Q61143. HEK293-TRPC6 membrane potential dye fluorescence; stronger effect = higher value;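 active = B-score of the integrated fluorescence ratio above library mean plus 3 SD, and starting fluorescence ratio within library mean plus 5 SD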;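 also: higher score means more depolarization so channel activation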
TRPC4 spec 2 = second check of whether TRPC6 inhibitors also affect mouse TRPC4; shares compounds with TRPC6 inh; HEK293 TRPC4/MOR, membrane potential dye fluorescence; channel activated by saturating DAMGO dose; inhibition, % at 10 µM; hit rate 42% among 920; AID 2776;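 active = compounds whose fluorescence signal differed from control wells by over 3 SD, either direction, in both duplicate plates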
TRPC4 spec = mouse TRPC4 modulation by TRPC6 hits, confirmation, selectivity assay for TRPC6 inhibitor project, cell-based, HEK293 TRPC4/mu-opioid, membrane potential dye; shares compounds with TRPC6 inh; membrane potential fluorescence; activity change, negative = inhibition, % at 10 µM; hit rate 61% among 920;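 active = rise or fall in signal beyond 3 SD of buffer-only wells in both replicate plates, either sign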;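 also: integrated kinetic ratio of fluorescence range over baseline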
HEK293 MPD ctr 2-1 = nonspecific membrane potential effects, parental HEK293, confirmation, counter-screen for TRPC6 inhibitor project, cell-based, second counter screen; hit rate 31% among 920; signal change vs control, % at 10 µM; shares compounds with TRPC6 inh; parental HEK293 membrane potential dye fluorescence; maximal acetylcholine challenge after compound addition;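 active = membrane potential signal moving either way by over 3 SD of the maximum-effect control, in both duplicate plates, meaning non-specific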
HEK293 MPD ctr-1 = membrane potential modulation in parental HEK293, confirmation, counter-screen for TRPC6 inhibitor project, cell-based; membrane potential signal change, % at 10 µM; parental HEK293 membrane potential dye fluorescence; hit rate 60% among 920; shares compounds with TRPC6 inh;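 active = membrane potential signal shifting up or down by more than 3 SD of buffer-only wells, on both duplicate plates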
HEK293 MPD ctr-2 = parental HEK293 membrane potential modulation, confirmation, counter-screen for TRPC6 modulator project, cell-based; shares compounds with TRPC6 inh; membrane potential dye fluorescence; membrane potential signal change, % at 10 µM; hit rate 51% among 2,400; AID 488924, 2010;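 active = membrane potential signal moves up or down beyond 5 SD from buffer-only wells, on both duplicate plates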
HEK293 MPD ctr 2-2 = second check of TRPC6 modulator effects in parental HEK293 cells; shares compounds with TRPC6 inh; membrane potential dye fluorescence; after compound, maximal acetylcholine stimulation; inhibition, % at 10 µM; hit rate 14% among 2,400; AID 488926;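 active = membrane potential signal drops by more than 5 SD from the mean control signal, in both duplicate plates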;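 also: plate controls were acetylcholine ECmax control wells for no effect and buffer only wells for full effect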
TRPC4/MOR mod = TRPC4 modulation by TRPC6 hit compounds, confirmation, selectivity assay for TRPC6 modulator project, cell-based, HEK293 TRPC4/mu-opioid, membrane potential dye, mouse; membrane potential fluorescence; percent change from control (negative = decrease, positive = increase), % at 10 µM; AID 488927, 2010; shares compounds with TRPC6 inh; hit rate 69% among 2,400;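 active = membrane potential signal moved up or down beyond 5 SD of buffer control wells, in both duplicate plates, actives on both sides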;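 also: plate controls were assay buffer wells for no effect and DAMGO maximal-effect wells for full effect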
TRPC4 ctr inh 2 = second check of whether TRPC6 modulators also affect mouse TRPC4; shares compounds with TRPC6 inh; HEK293 TRPC4/mu-opioid, membrane potential dye fluorescence; stimulated with maximal-effect DAMGO; inhibition, % at 10 µM; hit rate 55% among 2,400;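 active = drop in membrane potential signal beyond 5 SD of the control wells in both duplicate plates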;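 also: TRPC4 counter screen for TRPC6 hits run under conditions tuned for TRPC6 not TRPC4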
TRPC6 block conf = mouse TRPC6 channel inhibitors, confirmation, HEK293 cells, membrane potential dye, duplicate | shares compounds with TRPC6 inh | ACh-evoked depolarization | inhibition, % at 10 µM | hit rate 43% among 3,300 | AID 488960, 2010;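 active = fluorescence ratio falls more than 5 SD below the full-stimulation control mean, in both duplicate runs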;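 also: integrated fluorescence ratio of peak minus minimum over baseline after agonist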
TRPC6 act conf = mouse TRPC6 channel activators, confirmation, HEK293 cells, membrane potential dye, duplicate | hit rate 11% among 2,800 | AID 488961, 2010 | shares compounds with TRPC6 inh | HEK293-TRPC6 membrane potential dye fluorescence, FDSS | activation, % at 10 µM;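 active = ratio signal rise beyond 5 SD above unstimulated control wells' mean, seen in both duplicate runs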;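 also: plate controls were buffer EC0 wells for no effect and acetylcholine ECmax response for full effect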
An asterisk follows results filed as active; i = inactive; / = no result given. A selection: hits, their analogues and other compounds. The true share with any hit is near 2.3%.

SMILES | TRPC4 PAM | TRPC4 inh | TRPC6 inh | TRPC4 act | TRPC6 activator | HEK293 MPD ctr-2 | HEK293 MPD ctr 2-2 | TRPC4/MOR mod | TRPC4 ctr inh 2 | TRPC6 block conf | TRPC6 act conf | others
CCC(NC(=O)C1CCCC1)c1ccccc1 (stereo not given) | i | i | i | i | i | / | / | / | / | / | /
COc1ccc2[nH]c3c(C)c4ccncc4c(C)c3c2c1 | i | i | -6.2* | i | i | -159%* | i | -43%* | 33%* | i | i
CSCCC(NC(=O)/C(=C/c1ccco1)NC(=O)c1ccc(Br)o1)C(=O)O (stereo not given) | i | i | i | i | i | / | / | / | / | / | /
O=C(Cn1c(-c2ccccc2)c[n+]2ccsc12)c1ccccc1 | i | -11* | -5.3* | i | i | i | i | 16%* | 58%* | i | i
CC(=O)Nc1ccccc1NC(=O)C/C(C)=N/NC(=O)c1cccnc1 | i | i | i | i | i | / | / | / | / | / | /
O=C(Nc1ccccc1-c1ccccc1)NC1CC2CCCC(C1)N2Cc1ccc(F)cc1 (stereo not given) | i | i | -8* | i | i | / | / | / | / | 51%* | i | TRPC4 spec 2=51%*;TRPC4 spec=4.8%*;HEK293 MPD ctr 2-1=i;HEK293 MPD ctr-1=4.0%*
O=C1c2cccc3cccc(c23)C(=O)N1CC1CCN(CC(O)COCc2ccc3c(c2)OCO3)CC1 (stereo not given) | i | i | -7.3* | i | i | / | / | / | / | 83%* | i | TRPC4 spec 2=19%*;TRPC4 spec=-28%*;HEK293 MPD ctr 2-1=33%*;HEK293 MPD ctr-1=-323%*
COc1ccc(-c2c[n+]3c(n2-c2ccccc2)SCC3)cc1 | i | i | -8.2* | i | i | / | / | / | / | 63%* | i | TRPC4 spec 2=i;TRPC4 spec=-12%*;HEK293 MPD ctr 2-1=-12%*;HEK293 MPD ctr-1=-172%*
Cc1cccn2c(=O)c(/C=C(\C#N)C(=O)NC3CCS(=O)(=O)C3)c(N3CC(C)OC(C)C3)nc12 (stereo not given) | i | i | -5* | i | i | i | i | -14%* | i | i | i
C[n+]1ccc(/C=C/c2ccccc2O)c2ccccc21 | i | i | -5.7* | i | i | -81%* | i | -16%* | i | 42%* | i
COc1ccc(-c2cc(-c3cc(OC)ccc3O)[nH]n2)cc1 | i | i | i | i | i | / | / | / | / | / | /
COc1ccc(C(=O)NCCSc2ccccc2)cc1OC | i | i | i | i | i | / | / | / | / | / | /
CCCn1c2ccccc2c2cnn(CC(=O)N3CCN(C4CCCCC4)CC3)c(=O)c21 | i | i | i | i | 15* | 318%* | i | 56%* | i | i | 106%*
Cc1ccc(C)c2[nH]c(=O)c(C(c3nnnn3CCc3ccccc3)N3CCOCC3)cc12 (stereo not given) | i | i | i | i | i | / | / | / | / | / | /
COc1ccc(NC(=O)Cn2nnc(-c3ccccc3NS(=O)(=O)c3ccccc3)n2)cc1 | i | i | i | i | i | / | / | / | / | / | /
Cc1c(C)n(C)c2ccc(C(=O)N3CCN(c4ccccn4)CC3)cc12 | i | i | i | i | i | / | / | / | / | / | /
Cc1ccc(-n2nc(C)c(/C=N/n3c(C)n[nH]c3=S)c2Cl)cc1 | i | i | i | i | i | / | / | / | / | / | /
COC(=O)Cc1cc(=O)oc2cc(OC)ccc12 | i | i | i | i | i | / | / | / | / | / | /
COc1ccc(N=C2O/C(=C/c3sc(=S)n(CC4CCCO4)c3O)N=C2C#N)cc1 (stereo not given) | i | i | i | i | i | / | / | / | / | / | /
COc1ccc(C(C(=O)NCC2CCCO2)N(Cc2cccs2)C(=O)c2snc(C(N)=O)c2N)cc1 (stereo not given) | i | i | i | i | i | / | / | / | / | / | /
COc1ccc(C(C)=O)c(Oc2cc(NN3CCCCC3)c([N+](=O)[O-])cc2[N+](=O)[O-])c1 | i | i | i | i | i | / | / | / | / | / | /
CCOc1ccc(CN2CCNC(=O)C2CC(=O)NCCc2ccccn2)cc1 (stereo not given) | i | i | i | 112* | i | / | / | / | / | / | /
O=C(OCC(=O)N1CCCCCC1)c1ccc([N+](=O)[O-])cc1Cl | i | / | i | i | i | / | / | / | / | / | /
Cc1ccc2sc(N3CCN(C(=O)C4=COCCO4)CC3)nc2c1C | i | i | -5.4* | i | i | i | i | 17%* | i | 68%* | /
CCCCn1c2ccc(F)cc2c2nnc(SCCN3CCOCC3)nc21 | i | i | i | i | i | / | / | / | / | / | /

Screens from PubChem.
